Test results reported in ChEMBL document CHEMBL1138564, “Microwave-induced synthesis and anti-microbial activities of 7,10,11,12-tetrahydrobenzo[c]acridin-8(9H)-one derivatives” (2009).
Converted amounts (≈) assume the structure as drawn. The source made the active and inactive calls. The rule behind the calls is not given here.

Tests used:
Staphylococcus [1] = assay: Antimicrobial activity against Staphylococcus albus NCIM 2178 at 500 ug/disk after 24 hrs by disk diffusion method; format: functional; settings: NCIM 2178, 24 h, read-out: DIZ
Summary of the method: (§1)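 Disc diffusion. 100 µl of bacterial suspension at 10⁸ CFU/ml was spread on Mueller–Hinton agar. Discs loaded with test compound dissolved in DMSO were placed on the lawn, with a DMSO-only disc as negative control. Plates were incubated at 37 °C for 24 h, and the inhibition zone diameter was measured.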

Salmonella typhimurium [2] = assay: Antimicrobial activity against Salmonella Typhimurium NCIM 2501 at 1000 ug/disk after 24 hrs by disk diffusion method; format: functional, Salmonella enterica subsp. enterica serovar Typhimurium; settings: Salmonella enterica, NCIM 2501, 24 h; read-out: DIZ; summary of the method: as §1
Bacillus cereus = assay: Antimicrobial activity against Bacillus cereus NCIM 2155 at 1000 ug/disk after 24 hrs by disk diffusion method; format: functional; settings: NCIM 2155, 24 h, read-out: DIZ
Summary of the method: (§2)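 Disc diffusion on Mueller–Hinton agar. 100 µl of bacterial suspension at 10⁸ CFU/ml is spread on the plate. Discs carry test compounds at two loadings, dissolved in DMSO; DMSO alone serves as negative control. Ofloxacin disc is the positive reference. Plates are incubated at 37 °C for 24 h, and the inhibition zone diameter is measured.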

Rhodotorula mucilaginosa [3] = assay: Antimicrobial activity against Rhodotorula rubra NCIM 3174 at 500 ug/disk after 72 hrs by disk diffusion method; format: functional; settings: NCIM 3174, 72 h, read-out: DIZ
Summary of the method: (§3)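 Fungal disc diffusion. 100 µl of suspension at 10⁶ CFU/ml was spread on Sabouraud's dextrose agar. Discs carrying test compound in DMSO were applied, with a DMSO-only disc as negative control. Plates were incubated at 27 °C for 72 h, and the zone of inhibition diameter was measured.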

Aliivibrio fischeri [4] = assay: Antimicrobial activity against Vibrio fischeri NCIM 2154 after 24 hrs by serial dilution method; format: functional; settings: NCIM 2154, 24 h
Lipomyces lipofer [5] = assay: Antimicrobial activity against Lipomyces lipofer NCIM 3252 at 1000 ug/disk after 72 hrs by disk diffusion method; format: functional
Summary of the method: (§4)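 Disc diffusion on Sabouraud's dextrose agar. 100 µl of fungal suspension at 10⁶ CFU/ml is spread on the plate. Discs carry test compounds at two loadings in DMSO; DMSO alone is the negative control. Clotrimazole disc is the positive reference. Plates are incubated at 27 °C for 72 h, and the zone of inhibition diameter is measured.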

Rhodotorula mucilaginosa [6] = assay: Antimicrobial activity against Rhodotorula rubra NCIM 3174 at 1000 ug/disk after 72 hrs by disk diffusion method; format: functional; settings: NCIM 3174, 72 h, read-out: DIZ; summary of the method: as §3
Escherichia coli [7] = assay: Antimicrobial activity against Escherichia coli NCIM 2065 after 24 hrs by serial dilution method; format: functional; settings: NCIM 2065, 24 h
Summary of the method: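 Broth dilution MIC in nutrient broth, run only for organisms found sensitive in disc diffusion. Compounds are two-fold serially diluted in 1 ml sterile broth per tube, spanning 3.9 to 1000. Inoculated tubes are incubated at 37 °C for 24 h.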

Lipomyces lipofer [8] = assay: Antimicrobial activity against Lipomyces lipofer NCIM 3252 at 500 ug/disk after 72 hrs by disk diffusion method; format: functional; summary of the method: as §4
Trichoderma viride [9] = assay: Antimicrobial activity against Trichoderma viride NCIM 1195 at 1000 ug/disk after 72 hrs by disk diffusion method; format: functional; settings: NCIM 1195, 72 h, read-out: DIZ; summary of the method: as §3
Penicillium chrysogenum [10] = assay: Antimicrobial activity against Penicillium chrysogenum NCIM 707 at 500 ug/disk after 72 hrs by disk diffusion method; format: functional; summary of the method: as §4
Salmonella typhimurium [11] = assay: Antimicrobial activity against Salmonella Typhimurium NCIM 2501 at 500 ug/disk after 24 hrs by disk diffusion method; format: functional, Salmonella enterica subsp. enterica serovar Typhimurium; settings: Salmonella enterica, NCIM 2501, 24 h; read-out: DIZ; summary of the method: as §1
Klebsiella aerogenes = assay: Antimicrobial activity against Klebsiella aerogenes NCIM 2239 at 500 ug/disk after 24 hrs by disk diffusion method; format: functional; settings: NCIM 2239, 24 h, read-out: DIZ; summary of the method: as §2
Proteus vulgaris [12] = assay: Antimicrobial activity against Proteus vulgaris NCIM 2027 at 1000 ug/disk after 24 hrs by disk diffusion method; format: functional; settings: NCIM 2027, 24 h, read-out: DIZ; summary of the method: as §2
Aspergillus flavus [13] = assay: Antimicrobial activity against Aspergillus flavus NCIM 902 at 1000 ug/disk after 72 hrs by disk diffusion method; format: functional; settings: NCIM 902, 72 h, read-out: DIZ; summary of the method: as §4
Escherichia coli [14] = assay: Antimicrobial activity against Escherichia coli NCIM 2065 at 500 ug/disk after 24 hrs by disk diffusion method; format: functional; settings: NCIM 2065, 24 h, read-out: DIZ; summary of the method: as §2
Penicillium chrysogenum [15] = assay: Antimicrobial activity against Penicillium chrysogenum NCIM 707 at 1000 ug/disk after 72 hrs by disk diffusion method; format: functional; summary of the method: as §4
[16] = tested on: Rhodococcus corynebacterioides; assay: Antimicrobial activity against Corynebacterium rubrum NCIM 2252 at 500 ug/disk after 24 hrs by disk diffusion method; format: functional; settings: Rhodococcoides corynebacterioides, NCIM 2252, 24 h; read-out: DIZ; summary of the method: as §2
Proteus vulgaris [17] = assay: Antimicrobial activity against Proteus vulgaris NCIM 2027 at 500 ug/disk after 24 hrs by disk diffusion method; format: functional; settings: NCIM 2027, 24 h, read-out: DIZ; summary of the method: as §2
Aspergillus flavus [18] = assay: Antimicrobial activity against Aspergillus flavus NCIM 902 after 72 hrs by serial dilution method; format: functional; settings: NCIM 535, 72 h, in the assay text read “NCIM 535” for “NCIM 902”
Summary of the method: (§5)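 MIC by broth dilution in Sabouraud's dextrose broth, only for fungi sensitive in disc diffusion. Two-fold serial dilutions of compounds are made in 1 ml broth per tube, range 3.9 to 1000. Inoculated tubes are incubated at 27 °C for 72 h.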

Trichoderma viride [19] = assay: Antimicrobial activity against Trichoderma viride NCIM 1195 at 500 ug/disk after 72 hrs by disk diffusion method; format: functional; settings: NCIM 1195, 72 h, read-out: DIZ; summary of the method: as §3
Aspergillus parasiticus [20] = assay: Antimicrobial activity against Aspergillus parasiticus NCIM 904 at 500 ug/disk after 72 hrs by disk diffusion method; format: functional; settings: NCIM 904, 72 h, read-out: DIZ; summary of the method: as §4
Staphylococcus [21] = assay: Antimicrobial activity against Staphylococcus albus NCIM 2178 at 1000 ug/disk after 24 hrs by disk diffusion method; format: functional; settings: NCIM 2178, 24 h, read-out: DIZ; summary of the method: as §1
Aliivibrio fischeri [22] = assay: Antimicrobial activity against Vibrio fischeri NCIM 2154 at 500 ug/disk after 24 hrs by disk diffusion method; format: functional; settings: NCIM 2154, 24 h, read-out: DIZ; summary of the method: as §1
Escherichia coli [23] = assay: Antimicrobial activity against Escherichia coli NCIM 2065 at 1000 ug/disk after 24 hrs by disk diffusion method; format: functional; settings: NCIM 2065, 24 h, read-out: DIZ; summary of the method: as §2
Bacillus subtilis = assay: Antimicrobial activity against Bacillus subtilis NCIM 2063 at 500 ug/disk after 24 hrs by disk diffusion method; format: functional; settings: NCIM 2063, 24 h, read-out: DIZ; summary of the method: as §2
Aspergillus fumigatus = assay: Antimicrobial activity against Aspergillus fumigatus NCIM 902 at 500 ug/disk after 72 hrs by disk diffusion method; format: functional; summary of the method: as §4
Aspergillus flavus [24] = assay: Antimicrobial activity against Aspergillus flavus NCIM 902 at 500 ug/disk after 72 hrs by disk diffusion method; format: functional; settings: NCIM 902, 72 h, read-out: DIZ; summary of the method: as §4
Pseudomonas aeruginosa [25] = assay: Antimicrobial activity against Pseudomonas aeruginosa NCIM 2200 at 500 ug/disk after 24 hrs by disk diffusion method; format: functional; settings: NCIM 2200, 24 h, read-out: DIZ; summary of the method: as §1
[26] = tested on: Rhodococcus corynebacterioides; assay: Antimicrobial activity against Corynebacterium rubrum NCIM 2252 at 1000 ug/disk after 24 hrs by disk diffusion method; format: functional; settings: Rhodococcoides corynebacterioides, NCIM 2252, 24 h; read-out: DIZ; summary of the method: as §2
Aliivibrio fischeri [27] = assay: Antimicrobial activity against Vibrio fischeri NCIM 2154 at 1000 ug/disk after 24 hrs by disk diffusion method; format: functional; settings: NCIM 2154, 24 h, read-out: DIZ; summary of the method: as §1
Pseudomonas aeruginosa [28] = assay: Antimicrobial activity against Pseudomonas aeruginosa NCIM 2200 at 1000 ug/disk after 24 hrs by disk diffusion method; format: functional; settings: NCIM 2200, 24 h, read-out: DIZ; summary of the method: as §2
Aspergillus parasiticus [29] = assay: Antimicrobial activity against Aspergillus parasiticus NCIM 904 after 72 hrs by serial dilution method; format: functional; settings: NCIM 904, 72 h; summary of the method: as §5

Structure (SMILES) | zone of inhibition at 500 µg/disc (Staphylococcus [1]) [mm] | zone of inhibition at 1000 µg/disc (Salmonella typhimurium [2]) [mm] | zone of inhibition at 1000 µg/disc (Bacillus cereus) [mm] | zone of inhibition at 500 µg/disc (Rhodotorula mucilaginosa [3]) [mm] | MIC (Aliivibrio fischeri [4]) [µg/mL] | zone of inhibition at 1000 µg/disc (Rhodotorula mucilaginosa [6]) [mm] | MIC (Escherichia coli [7]) [µg/mL] | zone of inhibition at 1000 µg/disc (Trichoderma viride [9]) [mm] | diameter of the inhibition zone (DIZ) (Penicillium chrysogenum [10]) | zone of inhibition at 500 µg/disc (Salmonella typhimurium [11]) [mm] | zone of inhibition at 500 µg/disc (Klebsiella aerogenes) [mm] | zone of inhibition at 1000 µg/disc (Proteus vulgaris [12]) [mm] | zone of inhibition at 1000 µg/disc (Aspergillus flavus [13]) [mm] | zone of inhibition at 500 µg/disc (Escherichia coli [14]) [mm] | zone of inhibition at 500 µg/disc [16] [mm] | zone of inhibition at 500 µg/disc (Proteus vulgaris [17]) [mm] | MIC (Aspergillus flavus [18]) [µg/mL] | zone of inhibition at 500 µg/disc (Trichoderma viride [19]) [mm] | zone of inhibition at 500 µg/disc (Aspergillus parasiticus [20]) [mm] | zone of inhibition at 1000 µg/disc (Staphylococcus [21]) [mm] | also measured
CC1(C)CC(=O)C2=C(C1)Nc1c(ccc3ccccc13)C2c1ccc(Cl)cc1 (stereo unspecified) | 7 | 11 | 13 | 9 | 62.5 (≈ 161 µM) | 13 | 62.5 (≈ 161 µM) | 9 | inactive | 9 | 8 | 10 | 8 | 7 | 7 | 9 | 125 (≈ 322 µM) | 7 | 12 | 9 | diameter of the inhibition zone (DIZ) (Lipomyces lipofer [5]): inactive; diameter of the inhibition zone (DIZ) (Lipomyces lipofer [8]): inactive; diameter of the inhibition zone (DIZ) (Penicillium chrysogenum [15]): inactive; zone of inhibition at 500 µg/disc (Aliivibrio fischeri [22]): 7 mm; zone of inhibition at 1000 µg/disc (Escherichia coli [23]): 9 mm; zone of inhibition at 500 µg/disc (Bacillus subtilis): 8 mm; diameter of the inhibition zone (DIZ) (Aspergillus fumigatus): inactive; zone of inhibition at 500 µg/disc (Aspergillus flavus [24]): 7 mm; zone of inhibition at 500 µg/disc (Pseudomonas aeruginosa [25]): 7 mm; zone of inhibition at 1000 µg/disc [26]: 10 mm; zone of inhibition at 1000 µg/disc (Aliivibrio fischeri [27]): 9 mm; zone of inhibition at 1000 µg/disc (Pseudomonas aeruginosa [28]): 9 mm; MIC (Aspergillus parasiticus [29]): 3.9 µg/mL (≈ 10.1 µM)
CC1(C)CC(=O)C2=C(C1)Nc1c(ccc3ccccc13)C2c1ccc(O)cc1 (stereo unspecified) | 7 | 11 | 11 | 21 | 125 (≈ 338 µM) | 23 | 31.2 (≈ 84.4 µM) | 12 | inactive | 9 | 9 | 9 | 12 | 7 | 7 | 7 | 31.2 (≈ 84.4 µM) | 10 | 12 | 8 | zone of inhibition at 1000 µg/disc (Lipomyces lipofer [5]; NCIM 3252, 72 h, read-out: DIZ): 10 mm; zone of inhibition at 500 µg/disc (Lipomyces lipofer [8]; NCIM 3252, 72 h, read-out: DIZ): 7 mm; zone of inhibition at 1000 µg/disc (Penicillium chrysogenum [15]; NCIM 707, 72 h, read-out: DIZ): 9 mm; zone of inhibition at 500 µg/disc (Aliivibrio fischeri [22]): 7 mm; zone of inhibition at 1000 µg/disc (Escherichia coli [23]): 12 mm; zone of inhibition at 500 µg/disc (Bacillus subtilis): 7 mm; diameter of the inhibition zone (DIZ) (Aspergillus fumigatus): inactive; zone of inhibition at 500 µg/disc (Aspergillus flavus [24]): 9 mm; zone of inhibition at 500 µg/disc (Pseudomonas aeruginosa [25]): 7 mm; zone of inhibition at 1000 µg/disc [26]: 10 mm; zone of inhibition at 1000 µg/disc (Aliivibrio fischeri [27]): 9 mm; zone of inhibition at 1000 µg/disc (Pseudomonas aeruginosa [28]): 9 mm; MIC (Aspergillus parasiticus [29]): 7.8 µg/mL (≈ 21.1 µM)
